The source of these data is ChEMBL document CHEMBL1777764, “Synthesis and evaluation of 1-(1H-indol-3-yl)ethanamine derivatives as new antibacterial agents” (Bioorg Med Chem, 2011).

The MIC is the smallest concentration in the dilution series that meets the test's criterion for growth inhibition. High values mean weaker potency, low ones greater potency.

The subject of data set [1] is Staphylococcus aureus. Briefly: Antibacterial activity against Staphylococcus aureus ATCC 25923 after 18 hrs by broth microdilution method. Format: functional. The note with it: ATCC 25923, 18 h. The procedure, abridged: (§1)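 MIC by broth microdilution per ISO 20776-1:2006 and CLSI M07-A8. Inoculum 10^6 cfu/ml in Mueller-Hinton broth with compound serially diluted, final concentrations 2 to 128 ug/ml, duplicate rows, no-drug growth control. Incubation 18 h at 37 °C. MIC taken as lowest concentration giving complete inhibition of visible growth. Each compound tested at least twice.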
(In general: Dilution methods test growth across graded concentrations, often in twofold steps.)

The test system of data set [2] is Staphylococcus aureus. The experiment in a line: Antibacterial activity against Staphylococcus aureus ATCC 29213 after 18 hrs by broth microdilution method. Type of data set: functional. Particulars: ATCC 29213, 18 h. A digest of the protocol: as §1
Data set [3] concerns Staphylococcus aureus. Briefly: Antibacterial activity against Staphylococcus aureus ATCC 9144 after 18 hrs by broth microdilution method. Type of data set: functional. Particulars: ATCC 9144, 18 h. The procedure, abridged:
as §1

Data set [4] has as its system Staphylococcus aureus. The experiment in a line: Antibacterial activity against Staphylococcus aureus ATCC 6538 after 18 hrs by broth microdilution method. The note with it: ATCC 6538, 18 h. Type of data set: functional. A digest of the protocol: as §1
Data set [5] relates to Staphylococcus aureus. Briefly: Antibacterial activity against Staphylococcus aureus CIP 65.6 after 18 hrs by broth microdilution method. The note with it: CIP 65.6, 18 h. Format: functional. The procedure, abridged:
as §1

Data set [6] relates to Staphylococcus aureus. The experiment in a line: Antibacterial activity against Staphylococcus aureus CIP 103428 after 18 hrs by broth microdilution method. Particulars: CIP 103428, 18 h. Format: functional. A digest of the protocol: as §1
Data set [7] relates to Staphylococcus epidermidis. The experiment in a line: Antibacterial activity against Staphylococcus epidermidis ATCC 12228 after 18 hrs by broth microdilution method. Format: functional. Particulars: ATCC 12228, 18 h. A digest of the protocol:
as §1

The subject of data set [8] is Staphylococcus epidermidis. The experiment in a line: Antibacterial activity against Staphylococcus epidermidis CIP 81.55 after 18 hrs by broth microdilution method. Type of data set: functional. Particulars: CIP 81.55, 18 h. The procedure, abridged:
as §1

The subject of data set [9] is Staphylococcus epidermidis. Briefly: Antibacterial activity against Staphylococcus epidermidis CIP 103627 after 18 hrs by broth microdilution method. The note with it: CIP 103627, 18 h. Format: functional. The procedure, abridged:
as §1

The test system of data set [10] is KB. Briefly: Cytotoxicity against human KB cells at 10 uM. Format: cell-based.
In data set [11] the test system is HCT-116. The experiment in a line: Cytotoxicity against human HCT116 cells at 10 uM. Particulars: hct-116, 10 µM. Type of data set: cell-based.
Data set [12] has as its system MRC5. Briefly: Cytotoxicity against human MRC5 cells at 10 uM. Type of data set: cell-based. The note with it: mrc5, 10 µM.
Data set [13] concerns KB. The experiment in a line: Cytotoxicity against human KB cells at 1 uM. Format: cell-based.
Data set [14] deals with HCT-116. Briefly: Cytotoxicity against human HCT116 cells at 1 uM. The note with it: hct-116, 1 µM. Type of data set: cell-based.
Data set [15] concerns MRC5. The experiment in a line: Cytotoxicity against human MRC5 cells at 1 uM. Format: cell-based. The note with it: mrc5, 1 µM.
Data set [16] deals with Staphylococcus aureus. Briefly: Antibacterial activity against methicillin-resistant Staphylococcus aureus CIP 65.25 after 18 hrs by broth microdilution method. Format: functional. Particulars: CIP 65.25, 18 h. The procedure, abridged: (§2)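 Broth microdilution following ISO 20776-1:2006 and CLSI M07-A8, in Mueller-Hinton broth. Inoculum was 10^6 cfu/ml, with compound serial dilutions spanning 2 to 128 ug/ml and a compound-free growth control well. Plates were incubated 18 h at 37 °C. MIC was the lowest concentration giving complete inhibition of visible growth. Each compound was tested at least twice.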

The test system of data set [17] is Staphylococcus aureus. Briefly: Antibacterial activity against methicillin-resistant Staphylococcus aureus ATCC 33592 after 18 hrs by broth microdilution method. Type of data set: functional. Particulars: ATCC 33592, 18 h. A digest of the protocol:
as §2

Data set [18] relates to Staphylococcus aureus. Briefly: Antibacterial activity against vancomycin intermediate Staphylococcus aureus […] after 18 hrs by broth microdilution method. Type of data set: functional. The procedure, abridged: as §2
Data set [19] concerns Streptococcus pneumoniae. Briefly: Antibacterial activity against Streptococcus pneumoniae ATCC 49619 after 18 hrs by broth microdilution method. Format: functional. Particulars: ATCC 49619, 18 h. A digest of the protocol: (§3)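 MIC by broth microdilution per ISO 20776-1:2006 and CLSI M07-A8. Inoculum 10^6 cfu/ml in Mueller-Hinton broth […]. Compound serially diluted, final 2 to 128 ug/ml, duplicate rows, no-drug growth control. Read after 18 h at 37 °C as lowest concentration fully inhibiting visible growth. At least two experiments.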

The subject of data set [20] is Streptococcus pneumoniae. Briefly: Antibacterial activity against Streptococcus pneumoniae ATCC 6303 after 18 hrs by broth microdilution method. Format: functional. Particulars: ATCC 6303, 18 h. A digest of the protocol:
as §3

Values after ≈ are worked out from the molar mass of the structure shown. Bounds are passed on as bounds.

As for `CC(C)CC(NO)c1c[nH]c2ccccc12` (stereo not given), the MIC against Staphylococcus aureus [1], with Staphylococcus aureus [2], against Staphylococcus aureus [3], against Staphylococcus aureus [4], against Staphylococcus aureus [5] and against Staphylococcus aureus [6] was 64 µg/mL (≈ 293 µM) in each case. For the same compound, the MIC in data set [7], in data set [8] and in data set [9] was 32 µg/mL (≈ 147 µM) each time. For the same compound, the Activity result with KB [10], in the data set on HCT-116 [11], in the data set on MRC5 [12], with KB [13], in the data set on HCT-116 [14] and in the data set on MRC5 [15] was “Non-toxic” each time.
As for `CC(C)CC(NO)c1c[nH]c2ccc(I)cc12` (stereo not given), the MIC in the data set with Staphylococcus aureus [1], against Staphylococcus aureus [2], against Staphylococcus aureus [3], in the data set on Staphylococcus aureus [4], with Staphylococcus aureus [5] and in the data set with Staphylococcus aureus [6] was 32 µg/mL (≈ 93 µM) in each case. The MIC in data set [7], in data set [8] and in data set [9] was 16 µg/mL (≈ 46.5 µM) in each case. Moreover, the Activity result with KB [10], with HCT-116 [11], in the data set with MRC5 [12], with KB [13], in the data set on HCT-116 [14] and with MRC5 [15] was “Non-toxic” each time.
Regarding `CC(C)CC(NO)c1c[nH]c2ccc(Br)cc12` (stereo not given), the MIC with Staphylococcus aureus [1], against Staphylococcus aureus [2], in the data set with Staphylococcus aureus [3], against Staphylococcus aureus [4], in the data set with Staphylococcus aureus [5] and in the data set with Staphylococcus aureus [6] was 32 µg/mL (≈ 108 µM) throughout. The MIC in data set [7], in [8] and in data set [9] was 16 µg/mL (≈ 53.8 µM) each time. Moreover, the Activity entry in the data set with KB [10], with HCT-116 [11], in the data set with MRC5 [12], with KB [13], in the data set on HCT-116 [14] and in the data set with MRC5 [15] was “Non-toxic” each time.
As for `CC(C)(C)OC(=O)NCC(c1c[nH]c2ccc(Br)cc12)N(O)Cc1ccccc1` (stereo not given), the MIC with Staphylococcus aureus [1], against Staphylococcus aureus [2], against Staphylococcus aureus [3], with Staphylococcus aureus [4], in the data set on Staphylococcus aureus [5] and in the data set with Staphylococcus aureus [6] was 8 µg/mL (≈ 17.4 µM) throughout. Further, the MIC came out at 16 µg/mL (≈ 34.8 µM) against Staphylococcus aureus [16]; 16 µg/mL (≈ 34.8 µM) with Staphylococcus aureus [17]; 8 µg/mL (≈ 17.4 µM) against Staphylococcus aureus [18]; 16 µg/mL (≈ 34.8 µM) in [7]; 16 µg/mL (≈ 34.8 µM) in data set [8]; 16 µg/mL (≈ 34.8 µM) in [9]. Moreover, the MIC in the data set on Streptococcus pneumoniae [19] and against Streptococcus pneumoniae [20] was 128 µg/mL (≈ 278 µM) in each case. Moreover, the Activity result in the data set with KB [10], in the data set with HCT-116 [11], in the data set on MRC5 [12], in the data set with KB [13], in the data set on HCT-116 [14] and in the data set with MRC5 [15] was “Non-toxic” in each case.
In the case of `CC(C)(C)OC(=O)NCC(c1c[nH]c2cc(Br)ccc12)N(O)Cc1ccccc1` (stereo not given), the MIC in the data set on Staphylococcus aureus [1], against Staphylococcus aureus [2], with Staphylococcus aureus [3], against Staphylococcus aureus [4], in the data set with Staphylococcus aureus [5] and in the data set with Staphylococcus aureus [6] was 8 µg/mL (≈ 17.4 µM) in each case. Moreover, the MIC (with Staphylococcus aureus [16]; in the data set with Staphylococcus aureus [17]; against Staphylococcus aureus [18]; in [7]; in data set [8]; in data set [9]) was 16 µg/mL (≈ 34.8 µM) in each case. For the same compound, the MIC with Streptococcus pneumoniae [19] and against Streptococcus pneumoniae [20] was over 128 µg/mL in each case. The Activity entry in the data set on KB [10], in the data set on HCT-116 [11], with MRC5 [12], in the data set on KB [13], in the data set with HCT-116 [14] and in the data set on MRC5 [15] was “Non-toxic” each time.
